Laboratory results as given in the RNAGym collection of RNA variant scans (doi:10.1126/science.aae0568).
Variants at the floor of the assay were thinned out.

B1: tRNA (parent)
chain: GUUCCGUUGGCGUAAUGGUAACGCGUCUCCCUCCUAAGGAGAAGACUGCGGGUUCGAGUCCCGUACGGAACG

Variants of: B1
Assay: yeast fitness relative to wild type (ratio to wild type); higher = fitter; tRNA-Arg(CCU), competitive growth, 37 C, YPD
How it was run: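 A pool of Saccharomyces cerevisiae strains, each with a tRNA-Arg(CCU) gene variant at the native genomic locus, was competed in YPD at 37°C for 24 hours across six parallel replicates. The variants had been chemically synthesised at a 3% per-site mutation rate over 69 sites, and gene amplicons before and after competition were read by 100-nucleotide paired-end sequencing. Darwinian fitness relative to wild type rested on changes in genotype frequencies. Genotypes required ≥ 100 starting reads, and estimates < 0.5 were set to 0.5.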

Variant	yeast fitness
U7A G23A A43U	≤ 0.5
U7A G9C G17C G48A G67A	≤ 0.5
U7A G9C G17C G48A G67U	≤ 0.5
U7A G10A C33A A36C A70U	≤ 0.5
U7A A42U	0.696
U7A G23A C30U C33A G41C A42U	≤ 0.5
U7A G44C A45U	0.503
U7A C31G A70U	≤ 0.5
U7A A21G C30G A36G C46G C66U	≤ 0.5
U7A G18C U35C A70U	≤ 0.5
U7A C22G	0.669
U7A A14U C31G	≤ 0.5
U7A G10A A15U G56A A69U	≤ 0.5
U7A C49G C66A	≤ 0.5
U7A C24G A69U	≤ 0.5
U7A G23A C24U U35A C60A A69C	0.706
U7A G23A C24U U35A C60A A69U	≤ 0.5
U7A A65C A69C	≤ 0.5
U7A G12C A14G A21C C24U G38A U54C C66A	≤ 0.5
U7A G41C G63C A65U	≤ 0.5
U7A A21C C30U A42C G48C	≤ 0.5
U7A G10A C33A A36C A69C	≤ 0.5
U7A A20G C31A	≤ 0.5
U7A U8C G9A U32G A42U	0.561

Variant	yeast fitness
U7A C27U C30A A69U	≤ 0.5
U7A A15G G23A C27A U28C C29G C61A	≤ 0.5
U7A A20U G52A	≤ 0.5
U7A C55U A65G	≤ 0.5
U7A G10A A15U A43G G50A	0.53
U7A A20C G68C	0.539
U7A G17A U32C	≤ 0.5
U7A G9C G17C A40U A65C	≤ 0.5
U7A G17C A37G C49A	≤ 0.5
U7A A43C	0.824
U7A C11A A21C C29U C49U G56A	≤ 0.5
U7A A40U C55G G63C	≤ 0.5
U7A A21C U32C	≤ 0.5
U7A G38A	0.695
U7A C30U	0.614
U7A C22A C29A G44C	≤ 0.5
U7A C31G G63A	≤ 0.5
U7A C22G G38C C60U	≤ 0.5
U7A A20C U59A A65C	0.662
U7A A21C U26A C30A A45G G52A	0.547
U7A C29G G67U	≤ 0.5
U7A C29A G58A C61G G63A A70U	0.526
U7A G10C C30G C34U	≤ 0.5
U7A G18C C27G G38A	≤ 0.5

Variant	yeast fitness
U7A U8C A36C G51C	≤ 0.5
U7A C33U	0.592
U7A C33G	0.59
U7A G39C C46G C49U C62U	≤ 0.5
U7A A37C A43C	0.583
U7A G23C C31G C33U A42G G52C G58C	≤ 0.5
U7A C34U C55G	≤ 0.5
U7A C27U C46G	0.691
U7A A37U	0.696
U7A A37G	0.585
U7A G9A U13G G56A	≤ 0.5
U7A C34A	0.662
U7A A15U A40G G68C	0.514
U7A C22U U54C C66U G68C A69U	0.567
U7A C27A U28C C49A	0.622
U7A G18A A36C U47A G68A	0.508
U7A G18A U19G C62A	0.633
U7A C31A G39C G56C	≤ 0.5
U7A C31G U64A C66U G68C	≤ 0.5
U7A G10A G41C A42U C46A C61G	0.561
U7A C27U C30G G38C C49U A65G	0.664
U7A A15C A57G	≤ 0.5
U7A G17C C24G C29A G48C	≤ 0.5
U7A A42G C46A C55G	≤ 0.5

Variant	yeast fitness
U7A C29G G38A G44A C46U C62G	≤ 0.5
U7A G10A C33A A36C C61U C66U	≤ 0.5
U7A A42C C62U	≤ 0.5
U7A G56C C66U	≤ 0.5
U7A G68C	0.811
U7A A21U G41A C66A	0.684
U7A G23C C49G C66A	≤ 0.5
U7A C29A G58A C61G	0.604
U7A G23A C29A	0.531
U7A A37G A40G A43G G52C U59G	0.556
U7A C11U C22U G38C	≤ 0.5
U7A C22A C24U A36U	≤ 0.5
U7A G10A A20C C29A U64C	≤ 0.5
U7A A42C U47A G63C A69C	≤ 0.5
U7A A70U	0.689
U7A A70G	0.829
U7A A21C C33A A45U C62A	≤ 0.5
U7A G41C	0.684
U7A A20C G50A	≤ 0.5
U7A C49G G50C C62U	≤ 0.5
U7A G9C G17C G48A	0.525
U7A C11U A36U C62U C66U	≤ 0.5
U7A C27A G67A	≤ 0.5
U7A C11G U28G U32A G38C	≤ 0.5

Variant	yeast fitness
U7A A37C A43C A65G	≤ 0.5
U7A G10A C30A A43C	≤ 0.5
U7A G39C C55A	0.723
U7A A20G G23A U26G	0.548
U7A A36G A43G C62A	≤ 0.5
U7A G23A C60A	≤ 0.5
U7A C24U U54C A69U	≤ 0.5
U7A G10A C33A A36C	≤ 0.5
U7A G18U C31U C49G	≤ 0.5
U7A C66G	0.62
U7A G10A A15U C46A	≤ 0.5
U7A C29G U64C	≤ 0.5
U7A G9C G17C G48A C66U	≤ 0.5
U7A G18A C33A G38C	≤ 0.5
U7A A21G C30G	≤ 0.5
U7A G23C C33G A42G C46U U64C	≤ 0.5
U7A G12A C34G C62U G68C	≤ 0.5
U7A C49U C62G	0.603
U7A C29G C46G G58A	≤ 0.5
U7A G10C C27G U32A G56C	≤ 0.5
U7A A20G G23A C24U U35A C60A A69C	0.548
U7A A36U C55U A65U	0.555
U7A C30A A70U	0.601
U7A A21C U54C C61G	≤ 0.5

Variant	yeast fitness
U7A G23A C62U	≤ 0.5
U7A A15C C55G	≤ 0.5
U7A C31G	0.78
U7A G51C	0.553
U7A G51A	0.652
U7A G10A A20C C29A G63A A70C	≤ 0.5
U7A G10C G17A C22U C27G	≤ 0.5
U7A U8A G25A C62G	≤ 0.5
U7A A45C G68A	≤ 0.5
U7A A21C C29U A37G C55U	0.568
U7A U8A U35C	0.601
U7A C46G G51A A65C	≤ 0.5
U7A G52C	0.55
U7A G39A C49A	≤ 0.5
U7A C24G C29G C30U A40C G68C	0.663
U7A A45G C61G	≤ 0.5
U7A G67C	0.669
U7A G67A	0.781
U7A A36U A37U	0.768
U7A A40U A43C	0.656
U7A G12C U54G	0.673
U7A G10A A20C C29A C61U C66U	≤ 0.5
U7A G39C A45G	≤ 0.5
U7A A37G A40G A69U	≤ 0.5

Variant	yeast fitness
U7A C30G A43C A57U G58A	≤ 0.5
U7A C24U C33A A65U	0.58
U7A A57G	0.759
U7A A57C	0.54
U7A C22A G52A G58A	≤ 0.5
U7A A21G C30G A36G	≤ 0.5
U7A G9C G10A C30U C34G G68C	≤ 0.5
U7A G10C C22U C27G G50U C66U	≤ 0.5
U7A C11U U47A	≤ 0.5
U7A A36U A45G U47A	≤ 0.5
U7A C29A G50C	≤ 0.5
U7A C29U	0.67
U7A A21U G51C C62U	0.816
U7A A37U C62A	0.571
U7A A20G C46G	0.507
U7A C55U G67C	≤ 0.5
U7A A20C U28C G58C	0.647
U7A G41C U54A C62U A70U	≤ 0.5
U7A C55G	≤ 0.5
U7A U8A G10C C27G C34G	0.564
U7A G18C C27A C31G A43G	≤ 0.5
U7A C22U U26C A40G A43U C49A	≤ 0.5
U7A G23A C29A C61U	0.573
